Screens (PubChem BioAssay)
Only some compounds are listed: those with a hit (about 1.7% of all), similar ones and a draw of the others.
PfG6PD inh: PfG6PD (Plasmodium falciparum) enzyme inhibition | PfGluPho enzyme, NADPH resazurin-diaphorase fluorescence | inhibition, % at 20 µM | actives 0.78% (n = 350,000) | AID 504690;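 active = inhibition reaching at least a set limit at 20 µM in the primary screen, cut at about 59% in these data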;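 also: 0% = DMSO wells with substrate and 100% = DMSO wells lacking glucose-6-phosphate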
APJ antagonist: blocks the human apelin receptor APJ | P35414 | CHO-K1 APJ beta-arrestin complementation, luminescence | inhibition, % at 20 µM | actives 0.32% (n = 330,000);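 active = inhibition above about 40% at 20 µM, limit read from the data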;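 also: cells challenged with 10 nM apelin-13 agonist together with compound; plate controls were apelin-13 plus DMSO wells for no effect and DMSO wells lacking apelin-13 for full effect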
CXCR6 block: blocks human CXCR6 beta-arrestin recruitment; O00574; CHO-K1 PathHunter CXCR6 beta-arrestin, luminescence; inhibition, % at 20 µM; actives 0.36% (n = 360,000); in the data active = inhibition above about 34%, passing the limit was not always enough;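 also: antagonist mode with CXCL16 agonist at 10 nM final; 0% = 10 nM CXCL16 with DMSO and 100% = unstimulated wells without agonist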
CCR6 antag: antagonists of human CCR6 receptor; P51684; CHO-K1 CCR6 PathHunter beta-arrestin, luminescence, CCL20-stimulated; inhibition, % at 20 µM; actives 0.49% (n = 340,000); AID 493098;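 active = compounds whose inhibition of the agonist-driven luminescence signal at 20 µM reaches about 50%, limit read from the data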;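 also: cells stimulated with CCL20 at 14 nM final; plate controls were DMSO with CCL20 for no effect and DMSO without agonist for full effect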
APJ ag: agonists of human APJ apelin receptor | P35414 | CHO-K1 APJ PathHunter beta-arrestin, luminescence; 0% DMSO wells, 100% apelin | activation, % at 20 µM | actives 0.11% (n = 330,000);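 active = activation more than six SD over the plate average, tested at 20 µM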;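 also: 0% = DMSO alone and 100% = apelin-13 at 10 nM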
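Assay system: engineered CHO-K1 APJ arrestin reporter cells; Amount: 1000 CHO-K1 reporter cells seeded per well; Dosing: one dose, 20 µM compound, 1% DMSO; Times: compound stimulation 90 min at 25 °C, detection 60 min; Measured by: luminescent beta-gal fragment complementation, chemiluminescent substrate; Read-out: APJ–arrestin association signal; Controls: DMSO vs Apelin-13 10 nM.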
B2AR ag: human beta-2 adrenergic receptor agonism by FAP; Am2.2-beta2AR cells, FAP receptor internalization, flow cytometry; AID 504454; P07550; response, % (no concentration beside the values); actives 0.43% (n = 340,000);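 active = response above a set limit, near 3 SD of response in nonfluorescent compounds, cut at about 42% in these data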
Target sequence (P07550 whole entry, looked up): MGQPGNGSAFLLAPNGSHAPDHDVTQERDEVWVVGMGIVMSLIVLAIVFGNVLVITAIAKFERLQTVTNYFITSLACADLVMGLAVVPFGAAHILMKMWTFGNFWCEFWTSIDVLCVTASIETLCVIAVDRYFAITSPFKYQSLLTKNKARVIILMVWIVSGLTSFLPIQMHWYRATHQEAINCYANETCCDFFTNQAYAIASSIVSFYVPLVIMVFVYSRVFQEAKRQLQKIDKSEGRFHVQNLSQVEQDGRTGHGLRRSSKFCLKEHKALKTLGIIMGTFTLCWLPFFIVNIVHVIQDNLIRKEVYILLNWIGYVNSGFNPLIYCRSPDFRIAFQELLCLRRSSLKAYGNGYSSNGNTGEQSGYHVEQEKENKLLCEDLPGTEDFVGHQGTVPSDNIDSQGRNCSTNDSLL
B2AR ag CP1: human beta-2 adrenergic receptor agonism, cherry pick. AID 540358. Am2.2-beta2AR cells, FAP surface receptor, flow cytometry; stronger effect = lower value. actives 25% (n = 1,100). percent response (surface receptor), % at 10 µM. shares compounds with B2AR ag;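 active = surface receptor percent response at or below 58%, roughly 3 SD from nonfluorescent compounds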
B2AR FAP counter: counter-screen for beta-2AR agonists: fluorescence in Am2.2 cells; shares compounds with B2AR ag; FAP fluorogen flow cytometry, fluorescence counterscreen; stronger effect = lower value; calls only at 10 µM; 1,100 tested, under 10 active; AID 588765;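 active = percent response below a set limit in fluorescence channel 1 and below 50% in channel 8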
Starred values were filed as active, the others as inactive; i = inactive; x = not tested or not shown; ! = not confirmed by another sample.

SMILES	PfG6PD inh	APJ antagonist	CXCR6 block	CCR6 antag	APJ ag	B2AR ag	B2AR ag CP1	B2AR FAP counter
CCN1C(=O)CSC1=Nc1ccc(C(=O)O)cc1	-17	-12	6	7	0	-2	x	x
Cc1ccc(Nc2nc(-c3cccnc3)nc3ccccc23)cc1	28	-17	-3	-4	4	10	x	x
COc1ccc(C2/C=C\CN(C(=O)c3ccc(C)cc3)CC(=O)N2Cc2ccc(F)cc2)cc1 (stereo unspecified)	-12	18	7	10	-6	9	102	i
Cc1cc(CN(C)C(=O)CC2C(=O)NCCN2Cc2ccc(-c3ccccc3)cc2)on1 (stereo unspecified)	-7	-6	6	8	-2	46*	90	i
CC(C)C(=O)Nc1ccc2c(c1)C(=O)N(CCC(=O)O)C2=O	-10	31	2	7	-3	43*	105	i
CC(Sc1nc(-c2ccccc2)cc(C(F)(F)F)n1)C(=O)N1CCCCC1 (stereo unspecified)	-12	23	-7	13	4	99*	11*	i
COc1ccc(-c2nn(-c3ccccc3)cc2C(=O)Nc2nccs2)cc1	24	-6	-2	-9	3	43*	154	i
COc1ccc(C(=O)/C=C/C(=O)N(Cc2ccccc2)C(C(=O)NC2CCCCC2)c2ccncc2)c(O)c1 (stereo unspecified)	29	9	13	4	-5	-9	x	x
CCC1CCCCN1CCCNC(=O)Cn1cnc2sc(C)c(S(=O)(=O)N3CC(C)CC(C)C3)c2c1=O (stereo unspecified)	1	20	17	6	2	59*	89	i
CC(NC(=O)COC(=O)Cc1cccs1)c1ccc(F)cc1 (stereo unspecified)	-3	x	-5	13	x	-4	x	x
COc1cc(/C=C2/C(=O)NN(c3cccc(F)c3)C2=O)ccc1OC(=O)c1ccco1	-12	-1	40*	0	-3	47*	114	i
O=C1/C(=C\c2ccc([N+](=O)[O-])cc2)CCc2ccccc21	14	1	-4	2	-4	5	x	x
O=C(NCc1ccc(Cl)cc1)c1ccc2ccccc2n1	-4	-6	-6	11	-2	-4	x	x
C=C(C)COc1ccc(-c2n[nH]c(C)c2-c2ccc(OC)cc2)c(O)c1	2	7	1	15	-5	53*	115	i
Cc1nc2oc(C(=O)c3ccc(Br)cc3)c(N)c2c2c1COC(C)(C)C2	-27	-4	6	21	-3	-6	x	x
CN(C(=O)c1ccc(NC(=O)Cc2cccc(NC(=O)C3CCN(C(=O)C4CC4)CC3)c2)cc1)C1CC1	-26	x	2	7	x	-6	117	i
c1cncc(-c2nc(NCc3ccc4c(c3)OCO4)c3ccccc3n2)c1	11	-3	-2	10	-1	13	155	i
Cc1ccc(OCC(=O)Nc2nnc(S(=O)(=O)N3CCC(C)CC3)s2)cc1	-6	-18	-5	9	-1	8	x	x
COC(=O)C1=C(C)N(Cc2ccccc2)C(=NCC(C)C)N[C@H]1c1cccc(C(F)(F)F)c1	12	34	-8	10	-2	34	x	x
CCCNC(=O)C1(C)CCCN(C(=O)c2cc(C)nn2C(C)(C)C)C1 (stereo unspecified)	x	x	-2	x	x	x	x	x
CCN(CCNCC(O)COc1ccccc1C(C)C)c1cccc(C)c1 (stereo unspecified)	15	4	-19	15	-5	45*	126	i
CC1=C(C)C(=O)N(c2ccccn2)C1=O	3	14	1	7	-4	4	x	x
CCN(CC)CCCNc1ccc(-c2nnc(-c3ccc(OCC(C)C)cc3)o2)cn1	13	5	-10	36	4	48*	102	i
Cc1ccc(Cn2ccc(NC(=O)c3cc4nc(-c5ccco5)cc(C(F)(F)F)n4n3)n2)cc1	6	5	10	5	2	112*	7.1*	i
COc1cc(/C=N/NC(=O)C(Cc2c[nH]c3ccccc23)NC(=O)OCc2ccccc2)cc([N+](=O)[O-])c1O (stereo unspecified)	1	x	24	46	x	-3	x	x
SMILES	PfG6PD inh	APJ antagonist	CXCR6 block	CCR6 antag	APJ ag	B2AR ag	B2AR ag CP1	B2AR FAP counter
O=c1[nH]c(=O)c2cn[nH]c2[nH]1	9	7	0	-10	-2	-2	x	x
CCN(CC(=O)Nc1ccc(S(=O)(=O)N2CCCC2)cc1)Cc1ccccc1	13	-7	10	18	-1	-2	x	x
CN1CCCC(CC2c3ccccc3Sc3ccccc32)C1 (stereo unspecified)	14	26	5	20	-7	37	81	i
CCCCCCCCCCOC(=O)Cn1c(COc2cccc(C)c2)[n+](C)c2ccccc21	21	11	-5	11	-4	0	124	i
Cc1nnc(N/N=C/c2ccccc2O)n1N	32	-68	-12	-10	2	4	x	x
Cc1ccccc1OCc1n(CC(=O)OC2CC(C)CCC2C(C)C)c2ccccc2[n+]1C (stereo unspecified)	-4	-3	-7	17	-7	108*!	97	i
COc1ccc(CSCC(=O)N/N=C/c2ccc(OCC(=O)NCc3ccco3)cc2)cc1	-9	29	-16	-30	-1	4	x	x
O=S(=O)(c1ccccc1)N1CCCc2ccccc21	x	-6	x	x	0	x	x	x
O=C(c1cc2c(ccc3ccccc32)o1)N1CCN(c2ncc(C(F)(F)F)cc2Cl)CC1	1	17	-3	-2	5	98*	13*	i
COc1ccc(N(C(=O)c2cccc([N+](=O)[O-])c2)S(=O)(=O)c2ccc3c(c2)n(C)c(=O)n3C)cc1	5	17	-3	-2	1	54*	62	i
CCOC(=O)[C@]12CCCC=C1N(Cc1ccc3c(c1)OCO3)C(=O)[C@H](CC(=O)NCc1ccc(C)o1)C2	x	x	4	x	x	x	x	x
COC(=O)C1CCN(C(=O)c2oc3c(Cl)cc(C)cc3c2C)CC1	18	3	4	11	1	5	x	x
O=C(O)C(Cc1ccccc1)N1C(=O)CCC1=O (stereo unspecified)	-17	9	0	8	0	0	x	x
O=C1c2ccccc2C(=O)c2c1cccc2N(CCO)CCO	12	8	2	13	0	-2	x	x
CN(C(=O)c1ccc(NC(=O)Cc2cccc(NC(=O)C3CCN(C(=O)C4CCCC4)CC3)c2)cc1)C1CCCC1	-3	14	4	4	-2	47*	82	i
Cc1nc2cc(N3CCOCC3)c(NC(=O)C3CC3)cc2c(=O)n1Cc1ccccc1	-6	3	1	-2	-1	49*	65	i
